A selection: hits, their analogues and other compounds. The true share with any hit is near 5.1%.
NF-kB expr up: NF-kB expression increase, human neuronal cells; NF-kB reporter expression; stronger effect = higher value; fold change at 12.5 µM; 1.6% of 190,000 active; AID 1239; in the data active = fold change above about 3.3
STAT3 inh: inhibitors of IL-6 induced STAT3 signaling; U3A cells, IL-6 STAT3-luciferase reporter, luminescence; host cell line lacks STAT1; inhibition, % at 5.5 µM; 0.89% of 190,000 active; AID 862;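 active = inhibition above the mean inhibition across all screened compounds plus 3 SD, cut at about 44% in these data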;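 note: 0% = DMSO only wells and 100% = 100 µM nifuroxazide control wells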
STAT3 act: increases IL-6 driven STAT3 reporter signal; U3A cells, IL-6 STAT3-luciferase reporter, luminescence; 100% = signal with IL-6 EC80 alone; activation (% of control), % at 5.6 µM; 0.91% of 190,000 active;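 active = activation above the screen-wide mean of compound activation plus 3 SD, cut at about 130% in these data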;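 note: 0% = background luminescence of wells with medium and substrate only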
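Material: STAT1-lacking human U3A cells, STAT3 luciferase reporter | Benchmarks: IL-6-only wells as 100% reference | Probe or stimulus: IL-6 (33 ng/mL) | Timing: Compound 1 h, then IL-6 6 h at 37 °C | Detection: Luminescence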
STAT1 inh: reduces IFN-gamma driven STAT1 reporter signal. inhibition, % at 5.5 µM. NIH 3T3 STAT1-luciferase reporter, luminescence. 0.35% of 200,000 active;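 active = inhibition above a set limit, the mean inhibition across all tested compounds plus 3 SD, cut at about 34% in these data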;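 note: 0% = IFN-gamma with DMSO and 100% = IFN-gamma with 300 µM nifuroxazide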
STAT1 activator: STAT1 signaling activation. NIH 3T3 STAT1-luciferase reporter, IFN-gamma, luminescence; 100% = IFN-gamma alone, no compound. activation (% of control), % at 5.5 µM. 2.6% of 200,000 active. AID 932;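 active = activation above the screen-wide mean activation plus 3 SD, cut at about 130% in these data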;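 note: raw ratio to IFN-gamma control signal so 100% means no change and 0% no light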
APP 5'UTR act: APP 5'UTR luciferase reporter activation | activation, % at 2 µM | 1% of 190,000 active | AID 1276 | SH-SY5Y APP 5'UTR luciferase reporter, luminescence; zero percent = DMSO vehicle wells;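 active = activation above a set limit, based on mean plus 3 SD of controls, cut at about 140% in these data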
Starred values were filed as active, the others as inactive; x = no result given.

SMILES	NF-kB expr up	STAT3 inh	STAT3 act	STAT1 inh	STAT1 activator	APP 5'UTR act
Cc1ccc(CN=C(N)Nc2nc(C)cc(C)n2)cc1	1.5	0	102	9	92	-71
Cc1[nH]n(-c2ccc([N+](=O)[O-])cc2)c(=O)c1N=Nc1nc2ccccc2s1	x	-70	163*	-3	103	12
O=Cc1ccc(-c2nc3ccccc3s2)o1	2.8	23	82	-31	130*	143*
NNc1nc2ccc(Cl)cc2s1	1.7	-17	118	-10	109	10
COc1ccc2cc(C3OCCO3)c(Cl)nc2c1	2.9	19	89	-31	127	86
C/C(=N\NC(=O)C(=O)Nc1cccc(C(F)(F)F)c1)c1ccc(Cl)s1	1.3	28	78	5	95	12
CCCNc1ncnc2nc[nH]c12	1.2	6	95	-7	107	13
CCN(CC)c1ccc2cc(-c3nc4ccccc4n3C)c(=O)oc2c1	4.1*	-44	145*	-40	136*	-87
CC(=O)Nc1ccc(NC(=O)Cn2cnc3c(cnn3C(C)(C)C)c2=O)cc1	1.5	-10	111	-3	103	12
Cc1cc(-c2ccc3ccccc3c2)n2ncnc2n1	1.2	22	84	-11	109	-9
O=C1NC2(CCCC2)Oc2ccccc21	3.5*	0	101	4	95	23
Cc1ccc(C(=O)/C=C/C(=O)c2ccc(C)cc2)cc1	1.5	-8	109	11	89	-67
Cc1ccc(OCC(=O)O/N=C(\N)c2ccccn2)cc1	2.5	-3	112	-47	144*	101
O=C(Nc1ccc(-c2nc3ccccc3s2)c(OC(=O)c2ccccc2)c1)c1ccccc1	1.5	-4	102	-1	101	208*
OC1CCC(NC(=S)Nc2ccc(SC(F)F)cc2)CC1 (configuration not stated)	0.87	-21	119	-32	129*	46
O=C(O)c1ccc(CSc2nc3ccccc3o2)cc1	1.3	-2	104	-5	105	1
O=C(c1ccccc1)c1nn(-c2ccc(Cl)cc2)c(=O)cc1C(F)(F)F	2.1	-42	134*	-16	114	6
C=CCNC(=O)c1c(Cl)cnn1-c1ccc(C)cc1	3.2	4	101	-45	139*	104
Cc1ccc(SCc2cc(-c3ccc(Cl)cc3)no2)cc1	1.2	5	101	-2	102	x
OC1CCCCC1Sc1nc2ccccc2s1 (configuration not stated)	2.1	-2	105	-33	130*	10
c1ccn2c(SCc3cn4ccsc4n3)nnc2c1	2.2	-11	112	-42	138*	45
Brc1ccc(N=C(c2ccccc2)c2ccncc2)cc1	1.1	-2	101	-1	101	0
CCOc1ccc2nc(NC(=O)CCn3cccc3)sc2c1	1.4	13	96	-14	112	-13
CC[n+]1c(/C=C/c2c[nH]c3ccccc23)ccc2cc(C)ccc21	0.85	59*	51	58*	45	6
CSc1ccc(Cl)c(C(=O)NC2CCCC2)c1	1.1	1	102	-2	102	6
CNc1nc(C23CC4CC(CC(C4)C2)C3)cs1	1.2	31	81	1	98	22
CC1CCN(Cc2c(C(=O)O)nnn2-c2nonc2N)CC1	0.93	16	90	6	94	-10
O=C(CCC1CCCN(C(=O)c2ccc3cc[nH]c3c2)C1)NCc1ccc(F)c(F)c1 (configuration not stated)	1.6	-1	103	-9	107	10
CCOc1ccc(-c2nnc(-c3ccco3)o2)cc1OCC	1.8	1	107	-27	125	15
Cc1cc(C(=O)CN2CCC(C)CC2)c(C)n1-c1ccccc1F	0.31	30	72	-39	135*	132

From PubChem BioAssay
